Source: paper PMC10150721 (Journal of Medicinal Chemistry, 2023)

Legend:
class-IIa HDAC = format: cell-based; settings: HT-29 cells
Summary of the method: (§1)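 HT-29 cells were grown in DMEM with 10% FBS at 37 °C and 5% CO2, then trypsinised and washed into RPMI without phenol red containing 0.1% FBS. They were seeded at 200 000 cells/well overnight. Substrate was 100 μM Boc-Lys-TFA for class-IIa or 200 μM Boc-Lys-Ac for class-I/IIb, incubated 3 h at 37 °C. Trypsin developer with tween 80 then lysed the cells over 1 h; fluorescence read at ex 360/em 460 nm.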

class-I/IIb HDAC = format: cell-based; settings: HT-29 cells
Summary of the method: as §1

[1] = screened at 1.0 and 10.0 µM side-by-side with SAHA and NT160

With `O=C(O)c1ccc(-c2noc(C(F)(F)F)n2)cc1` [compound 1, 4-(5-(trifluoromethyl)-1,2,4-oxadiazol-3-yl)benzoic acid] the “Inhibition of class-IIa HDAC activity” value (class-IIa HDAC; [1]) was roughly 10%, the IC50 (class-IIa HDAC; read-out: IC50, class-IIa HDAC) was greater than 10 µM and the “Inhibition of class-I, class-IIb HDAC activities” value (class-I/IIb HDAC; [1]) was roughly 10%. It also gave an IC50 (class-I/IIb HDAC; read-out: IC50, class-I/IIb HDAC) greater than 10 µM.
